53 molecules from PubChem BioAssay AID504450 (Broad Institute, 2011) can be followed below.

Results filed as inconclusive are left out. Activity calls are given as the source filed them.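 How the source made its calls: active means signal falls, and half-maximal potency stays within ten times the top tested dose in every run; inconclusive means runs disagree, or a flat partial drop, or a poor fit; inactive means inactive every run, flat, wrong way or too weak.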

Test [1] deals with HMLE_sh_eGFP viability, CellTiter-Glo luminescence, 72 h. Briefly: viability loss of control HMLE line – cell-based, HMLE_sh_eGFP, luminescence, powder samples, set 4, counter-screen for breast cancer stem cell project, dose response (AID 504450). Summed up: (§1)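 Material: HMLE breast epithelial cells expressing shRNA against eGFP (counterscreen line). Amount: 2000 cells/well. Compound dosing: 100 nL pinned compound. Incubation: compound exposure about 70-74 h at 37 °C, 5% CO2. Signal: CellTiter-Glo ATP luminescence, reagent diluted 1:3 in PBS, 12 min incubation. Benchmarks: DMSO neutral, puromycin positive.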
On the technique in general: Counterscreens check selectivity or assay interference.

Assay in test [2]: as above
The following applies: HMLE_sh_eGFP viability, CellTiter-Glo luminescence, 72 h; at 30 µM (top of the series). The procedure, abridged: as §1
A general note: ATP-based viability assays read luminescence as a measure of living cells.

For `Cc1csc(NC(=O)c2ccc(COc3ccc(F)cc3)o2)n1`, the AC50 (usually the midpoint of the concentration-response curve, whichever way the signal moves) in test [1] is 28.5 µM.

Turning to `CC(C)c1ccc(/C=C/C(=O)N(C)Cc2ccccc2)cc1`, the concentration at half-maximal activity (AC50) in test [1] was 9.01 µM.

For `Cc1csc(NC(=O)c2ccc(COc3cccc(Cl)c3)o2)n1`, the half-maximal activity concentration (AC50) in test [1] is 6.6 µM.

Consider `Cc1csc(NC(=O)c2ccc(CO)o2)n1`, for which the activity change, negative = viability loss in test [2] was 13.5% (inactive).

In the case of `CC(C)c1ccc(/C=C/C(=O)Nc2nccn2C)cc1`, the concentration at half-maximal activity (AC50) in test [1] was 5.97 µM.

In the case of `O=C(/C=C/c1ccc(Cl)cc1)NC1=NCCS1`, the activity change, negative = viability loss in test [2] was -4.58% (inactive).

Consider `O=C(N/N=C/c1ccn[nH]1)c1cc2ccccc2o1`, for which the activity change, negative = viability loss in test [2] was 16.4% (inactive).

In the case of `CC(C)c1ccc(/C=C/C(=O)Nc2nncs2)cc1`, in test [1], the AC50 was 9.97 µM.

With `Cc1csc(NC(=O)c2ccc(COc3cccc(C(F)(F)F)c3)o2)n1`, the AC50 in test [1] was 23.5 µM.

With `O=C(COc1ccc2c(c1)OCO2)N/N=C/c1ccc[nH]1`, in test [1], the concentration at half-maximal activity (AC50) was 20.9 µM.

Take `Cc1csc(NC(=O)c2ccc(COc3ccc(OC(F)(F)F)cc3)o2)n1`: in test [1], the half-maximal activity concentration (AC50) is 13.2 µM.

Turning to `O=C(CSc1cc(Cl)ccc1Cl)N/N=C/c1ccc[nH]1`, in test [1], the AC50 is 18 µM.

Consider `Cc1cccc(C)c1OCC(=O)N/N=C/c1ccc[nH]1`, for which the activity change, negative = viability loss in test [2] was 8.5% (inactive).

As to `CC[C@@H](C(=O)O)C1CC[C@H](C)C([C@@H](C)[C@H](O)[C@H](C)C(=O)[C@H](CC)C2O[C@]3(C=C[C@@H](O)[C@]4(CC[C@@](C)(C5CC[C@](O)(CC)[C@H](C)O5)O4)O3)[C@H](C)C[C@@H]2C)O1` (stereo partly drawn), the AC50 in test [1] was 0.007 µM.

Take `O=C(c1ccc(COc2ccccc2)o1)N1CCOCC1`: the activity change, negative = viability loss in test [2] is 5.39% (inactive).

For `Cc1csc(NC(=O)c2ccc(COc3ccccc3Cl)o2)n1`, the half-maximal activity concentration (AC50) in test [1] is 0.163 µM.

Turning to `O=C(NC1=NCCS1)C1CC1c1ccccc1` (stereo not drawn), the activity change, negative = viability loss in test [2] was 7.45% (inactive).

As to `O=C(Nc1ccccn1)c1ccc(COc2ccccc2)o1`, in test [1], the AC50 is 29.7 µM.

Regarding `Cc1csc(NC(=O)c2ccc(COc3ccccc3OC(F)(F)F)o2)n1`, the concentration at half-maximal activity (AC50) in test [1] is 0.38 µM.

For the molecule `COc1ccccc1OCC(=O)N/N=C/c1ccc[nH]1`, the activity change, negative = viability loss in test [2] is 14.8% (inactive).

Consider `O=S(=O)(/C=C/c1ccccc1)NC1=NCCS1`, for which the activity change, negative = viability loss in test [2] is 19.6% (inactive).

With `Cc1csc(NC(=O)c2ccc(COc3cccc(F)c3)o2)n1`, the concentration at half-maximal activity (AC50) in test [1] was 21.5 µM.

With `O=C(Nc1nccs1)c1ccc(COc2ccccc2)o1`, the activity change, negative = viability loss in test [2] is 5.29% (inactive).

Consider `O=C(COc1c(Cl)cc(Cl)cc1Cl)N/N=C/c1ccn[nH]1`, for which the activity change, negative = viability loss in test [2] is 0.468% (inactive).

Turning to `Cc1csc(NC(=O)c2ccc(COc3ccccc3C#N)o2)n1`, the half-maximal activity concentration (AC50) in test [1] was 3.69 µM.

In the case of `O=C(/C=C/c1ccc(C(F)(F)F)cc1)NC1=NCCS1`, the activity change, negative = viability loss in test [2] was 11.7% (inactive).

As to `CC(C)c1ccc(/C=C/C(=O)NCc2ccccc2)cc1`, the half-maximal activity concentration (AC50) in test [1] is 13.2 µM.

On to `COc1cccc(/C=C/C(=O)NC2=NCCS2)c1`, for which the activity change, negative = viability loss in test [2] is 1.9% (inactive).

For `O=C(N/N=C/c1ccc[nH]1)C1COc2cc3ccccc3cc2O1` (stereo not drawn), the half-maximal activity concentration (AC50) in test [1] was 18.9 µM.

Turning to `Cc1ccc(C)c(OCC(=O)N/N=C/c2ccc[nH]2)c1`, the activity change, negative = viability loss in test [2] is -10.1% (inactive).

Consider `Cc1csc(NC(=O)c2ccc(COc3ccccc3F)o2)n1`, for which, in test [1], the concentration at half-maximal activity (AC50) was 0.151 µM.

With `Cc1csc(NC(=O)c2ccc(COc3cccc(C#N)c3)o2)n1`, in test [1], the AC50 is 15.4 µM.

As for `COc1cccc(OCc2ccc(C(=O)Nc3nc(C)cs3)o2)c1`, the concentration at half-maximal activity (AC50) in test [1] was 1.59 µM.

On to `Cc1csc(NC(=O)c2ccc(COc3ccc(C#N)cc3)o2)n1`, for which the AC50 in test [1] was 12.7 µM.

In the case of `O=C(NC1=NCCS1)/C(F)=C/c1ccccc1`, the activity change, negative = viability loss in test [2] is 13.9% (inactive).

Turning to `O=C(/C=C/c1cccc(Cl)c1)NC1=NCCS1`, in test [1], the half-maximal activity concentration (AC50) is 21.5 µM.

With `O=C(COc1ccc(Cl)cc1Br)N/N=C/c1ccc[nH]1`, the AC50 in test [1] was 20.9 µM.

Take `CC(C)c1ccc(/C=C/C(=O)Nc2nccs2)cc1`: the AC50 in test [1] was 7.26 µM.

Consider `CC(C)(C)c1ccc(C2CC2C(=O)N/N=C/c2ccc[nH]2)cc1` (stereo not drawn), for which, in test [1], the concentration at half-maximal activity (AC50) is 2.14 µM.

With `Cc1csc(NC(=O)c2ccc(COc3ccccc3C(F)(F)F)o2)n1`, the concentration at half-maximal activity (AC50) in test [1] was 0.057 µM.

In the case of `Cc1csc(NC(=O)c2ccc(COc3ccc(Cl)cc3)o2)n1`, the AC50 in test [1] is 13 µM.

For `O=C(N/N=C/c1ccc[nH]1)C1CC1c1ccccc1` (stereo not drawn), in test [2], the activity change, negative = viability loss is -2.24% (inactive).

Take `O=C(COc1ccc(Cl)cc1Cl)N/N=C/c1ccn[nH]1`: the activity change, negative = viability loss in test [2] was 6.79% (inactive).

As for `CC(C)c1ccc(/C=C/C(=O)Nc2ccccn2)cc1`, in test [1], the AC50 is 14.8 µM.

For `O=C(COc1ccc2ccccc2c1Br)N/N=C/c1ccc[nH]1`, the AC50 in test [1] is 3.03 µM.

Turning to `Cn1ccnc1NC(=O)c1ccc(COc2ccccc2)o1`, the activity change, negative = viability loss in test [2] was -18.4% (inactive).

As for `CC(C)c1ccc(/C=C/C(=O)Nc2ncc[nH]2)cc1`, the activity change, negative = viability loss in test [2] is -18.2% (inactive).

With `Cc1csc(NC(=O)c2ccc(COc3cccc(OC(F)(F)F)c3)o2)n1`, the concentration at half-maximal activity (AC50) in test [1] was 4.4 µM.

Turning to `CC(C)(C)c1ccc(/C=C/C(=O)NC2=NCCS2)cc1`, the AC50 in test [1] is 20.6 µM.

For the molecule `Cc1csc(NC(=O)c2ccc(COc3ccc(C(F)(F)F)cc3)o2)n1`, in test [1], the AC50 is 2.92 µM.

With `C/C(=C\c1ccccc1)C(=O)NC1=NCCS1`, the activity change, negative = viability loss in test [2] was 12% (inactive).

On to `O=C(Nc1nc2cccc(Cl)c2s1)c1ccc(COc2ccccc2)o1`, for which the concentration at half-maximal activity (AC50) in test [1] was 9.36 µM.

For the molecule `COc1ccccc1OCc1ccc(C(=O)Nc2nc(C)cs2)o1`, the AC50 in test [1] was 8.54 µM.
